Assay results as given in ChEMBL document CHEMBL1140497, “The molecular pruning of a phosphoramidate peptidomimetic inhibitor of prostate-specific membrane antigen” (Bioorg Med Chem, 2007).

What was measured:
[1] = target: Glutamate carboxypeptidase 2 (Homo sapiens, UniProt Q04609); experiment: Inhibition of PSMA
Summary of the method: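 Purified PSMA in 50 mM Tris pH 7.4, diluted to give 15–20% substrate conversion without inhibitor. Substrate PAB-Glu-γ-Glu at 10 μM final. Five serial inhibitor dilutions spanning 10–90% inhibition. 15 min at 37 °C with shaking. Stopped with methanolic TFA, buffered with K2HPO4, centrifuged. Supernatant quantified by HPLC; IC50 calculated.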

[2] = test system: prostate-specific antigen; experiment: Half life at pH 6.8 in presence of prostate-specific antigen; assay type: ADME; conditions: prostate-specific antigen (enzyme incubation)

Glutamate carboxypeptidase 2, sequence (Q04609 whole entry): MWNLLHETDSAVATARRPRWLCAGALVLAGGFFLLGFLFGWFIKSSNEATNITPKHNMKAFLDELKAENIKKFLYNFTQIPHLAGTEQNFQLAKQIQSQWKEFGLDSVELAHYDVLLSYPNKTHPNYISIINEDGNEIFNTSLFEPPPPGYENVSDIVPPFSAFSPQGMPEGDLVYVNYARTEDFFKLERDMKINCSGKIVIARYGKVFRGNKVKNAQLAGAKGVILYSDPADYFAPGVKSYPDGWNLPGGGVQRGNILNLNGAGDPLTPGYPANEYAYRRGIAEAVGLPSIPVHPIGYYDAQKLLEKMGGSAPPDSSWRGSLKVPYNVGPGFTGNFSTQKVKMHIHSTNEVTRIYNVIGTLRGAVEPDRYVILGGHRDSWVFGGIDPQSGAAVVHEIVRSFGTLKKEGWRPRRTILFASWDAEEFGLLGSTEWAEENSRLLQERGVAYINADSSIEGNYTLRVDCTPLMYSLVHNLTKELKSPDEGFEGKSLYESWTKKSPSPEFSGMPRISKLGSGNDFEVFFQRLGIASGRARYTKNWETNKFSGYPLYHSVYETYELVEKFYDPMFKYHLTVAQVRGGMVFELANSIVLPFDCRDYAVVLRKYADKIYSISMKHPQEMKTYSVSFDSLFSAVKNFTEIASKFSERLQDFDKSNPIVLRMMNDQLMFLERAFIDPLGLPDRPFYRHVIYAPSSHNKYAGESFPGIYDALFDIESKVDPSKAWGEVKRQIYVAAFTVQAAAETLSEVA

Compound | IC50 [1] [nM] | half-life [2] [h]
O=C(O)CC[C@H](NP(=O)(O)O)C(=O)O [listing 1 of 2 here] | 2.3 | –
O=C([O-])CC[C@H](NP(=O)([O-])OC[C@H](NC(=O)c1ccccc1)C(=O)[O-])C(=O)[O-].[K+].[K+].[K+].[K+] | 35 | 6.8
O=C(O)CC[C@H](NP(=O)(O)OCC(CCc1ccccc1)C(=O)O)C(=O)O (stereo partly specified) | 790 | –
O=C(O)CC[C@H](OP(=O)(O)O)C(=O)O | 15 | –
CN(C(=O)c1ccccc1)[C@@H](COP(=O)(O)N[C@@H](CCC(=O)O)C(=O)O)C(=O)O | 55 | –
CN(CCOP(=O)(O)N[C@@H](CCC(=O)O)C(=O)O)C(=O)c1ccccc1 | 280 | –
O=C(O)CC[C@H](NP(=O)(O)OCCCCc1ccccc1)C(=O)O | 180 | –
O=C(O)CC[C@H](NP(=O)(O)O)C(=O)O [listing 2 of 2 here] | 0.86 | –
O=C(O)CC[C@H](NP(=O)(O)OC[C@@H](NC(=O)c1ccccc1)C(=O)O)C(=O)O | 700 | –
O=C(O)CC[C@H](NP(=O)(O)OCCNC(=O)c1ccccc1)C(=O)O | 1800 | –
